{"source": "ChEMBL document CHEMBL4311988", "about": "“Identification of novel non-nucleoside vinyl-stilbene analogs as potent norovirus replication inhibitors with a potential host-targeting mechanism” (Eur J Med Chem, 2019)", "key": {"Norovirus [1]": {"test_system": "Norovirus", "experiment": "Antiviral activity against human norovirus infected in human HG23 cells assessed as inhibition of viral replication at 10 uM after 3 days by qRT-PCR analysis relative to control", "type": "functional", "parameters": "scale not given: the % may be the effect or the level left"}, "[2]": {"experiment": "Cytotoxicity against human HG23 cells assessed as cell viability at 10 uM after 3 days by tetrazolium dye based assay relative to control", "details": "read-out: Activity", "outline": "(§1)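 HG23 cells were treated with DMSO or compound for 3 days, at 10 μM for single-point testing or across a dose range for CC50. Viability was read with a tetrazolium salt (EZ-CYTOX) reagent. Values are means of the most representative triplicate experiment with standard deviations.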"}, "[3]": {"experiment": "Cytotoxicity against human HG23 cells assessed as reduction in cell viability after 3 days by tetrazolium dye based assay", "outline": "as §1"}, "Norovirus [4]": {"test_system": "Norovirus", "experiment": "Antiviral activity against human norovirus infected in human HG23 cells assessed as inhibition of viral replication after 3 days by qRT-PCR analysis", "type": "functional, organism-based", "details": "HG23, 72 h"}, "[5]": {"experiment": "Therapeutic index, ratio of CC50 for cytotoxicity against human HG23 cells harboring human norovirus replicons to EC50 for antiviral activity against norovirus infected in human HG23 cells", "type": "toxicity, cell-based", "details": "read-out: Ratio CC50/EC50"}, "Norovirus [6]": {"test_system": "Norovirus", "experiment": "Antiviral activity against human norovirus infected in HG23 cells assessed as inhibition of neomycin phosphotransferase protein expression after 5 days by Western blot analysis", "type": "functional, organism-based", "details": "HG23, 120 h"}, "Norovirus GII.4": {"test_system": "Norovirus GII.4", "experiment": "Inhibition of norovirus GII.4 RNA-dependent RNA polymerase using poly(C)RNA as substrate incubated for 10 mins and measured after 15 mins by picogreen staining based assay", "outline": "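Recombinant human norovirus GII.4 Sydney 2012 RdRp (400 ng) was preincubated with compound (10 μM) or DMSO (0.5% v/v) for 10 min at 25 °C. It was then added to 5 μM rGTP, 6 μg/mL poly(C), 2.5 mM MnCl₂, 5 mM DTT, 0.01% BSA and 0.005% Tween 20 in 20 mM Tris-HCl pH 7.5. After 15 min at 25 °C, reactions were stopped with 10 mM EDTA and dsRNA quantified by PicoGreen fluorescence (ex 480/em 520). Two independent experiments were run in triplicate.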"}, "[7]": {"experiment": "Metabolic stability in human liver microsomes assessed as compound remaining at 1 uM preincubated for 5 mins followed by NADPH addition and measured after 30 mins by LC-MS/MS analysis relative to control", "type": "ADME, Microsome", "details": "read-out: Stability", "outline": "(§2)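 Human or mouse liver microsomes (0.5 mg/ml) in 0.1 M phosphate buffer pH 7.4 were preincubated with compound at 1 μM for 5 min at 37 °C. An NADPH regeneration system was then added or omitted, and incubation continued 30 min at 37 °C. Reactions were stopped with acetonitrile containing internal standard. Parent compound remaining was measured by LC-MS/MS (C18 column, 0.1% formic acid water/acetonitrile).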"}, "[8]": {"experiment": "Metabolic stability in human liver microsomes assessed as compound remaining at 1 uM after 30 mins in absence of NADPH by LC-MS/MS analysis relative to control", "type": "ADME, Microsome", "details": "read-out: Stability", "outline": "as §2"}, "[9]": {"experiment": "Metabolic stability in mouse liver microsomes assessed as compound remaining at 1 uM preincubated for 5 mins followed by NADPH addition and measured after 30 mins in presence of NADPH relative to control", "type": "ADME, Microsome", "details": "read-out: Stability", "outline": "as §2"}, "[10]": {"experiment": "Metabolic stability in mouse liver microsomes assessed as compound remaining at 1 uM after 30 mins in absence of NADPH by LC-MS/MS analysis relative to control", "type": "ADME, Microsome", "details": "read-out: Stability", "outline": "as §2"}, "Murine norovirus 1": {"test_system": "Murine norovirus 1", "experiment": "Antiviral activity against MNV-1 infected in mouse RAW264.7 cells at 0.05 to 10 uM after 48 hrs by crystal violet staining based assay", "type": "functional, cell-based"}, "Feline calicivirus": {"test_system": "Feline calicivirus", "experiment": "Antiviral activity against feline calicivirus- infected in cat CRFK cells at >5 uM after 48 hrs by crystal violet staining based assay", "type": "functional, organism-based"}, "[11]": {"target": "T1, Nuclear factor erythroid 2-related factor 2 (Homo sapiens) (UniProt Q16236)", "T1 sequence (whole entry)": "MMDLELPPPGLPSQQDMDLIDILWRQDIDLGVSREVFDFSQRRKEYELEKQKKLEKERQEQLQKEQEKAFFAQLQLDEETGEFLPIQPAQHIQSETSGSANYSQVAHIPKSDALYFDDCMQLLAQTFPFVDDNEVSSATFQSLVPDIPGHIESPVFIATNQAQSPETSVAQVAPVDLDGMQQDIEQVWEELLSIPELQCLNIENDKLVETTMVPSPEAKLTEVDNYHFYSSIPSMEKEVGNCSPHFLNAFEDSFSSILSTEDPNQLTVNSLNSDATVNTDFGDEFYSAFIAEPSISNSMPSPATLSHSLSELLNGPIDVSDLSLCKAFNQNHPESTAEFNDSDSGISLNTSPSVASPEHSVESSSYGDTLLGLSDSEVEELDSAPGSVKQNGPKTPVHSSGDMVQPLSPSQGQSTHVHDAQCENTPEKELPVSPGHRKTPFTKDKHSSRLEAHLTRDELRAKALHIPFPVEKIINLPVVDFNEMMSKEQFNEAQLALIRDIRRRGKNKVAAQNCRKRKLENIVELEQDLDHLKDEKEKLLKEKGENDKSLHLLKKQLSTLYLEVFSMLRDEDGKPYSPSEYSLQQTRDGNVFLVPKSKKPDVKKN", "experiment": "Activation of NRF2 pathway in human HG23 cells transfected with human norovirus at 10 uM after 72 hrs by dual-luciferase reporter gene assay", "type": "cell-based", "outline": "(§3)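 HG23 cells carrying the NV replicon were transfected with a Cignal finder reporter array and then given DMSO or 10 μM test compound for 72 h. Luciferase activity for each pathway was read with a dual-luciferase reagent.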"}, "[12]": {"target": "T2, Heat shock factor protein 1 (Homo sapiens) (UniProt Q00613)", "T2 sequence (whole entry)": "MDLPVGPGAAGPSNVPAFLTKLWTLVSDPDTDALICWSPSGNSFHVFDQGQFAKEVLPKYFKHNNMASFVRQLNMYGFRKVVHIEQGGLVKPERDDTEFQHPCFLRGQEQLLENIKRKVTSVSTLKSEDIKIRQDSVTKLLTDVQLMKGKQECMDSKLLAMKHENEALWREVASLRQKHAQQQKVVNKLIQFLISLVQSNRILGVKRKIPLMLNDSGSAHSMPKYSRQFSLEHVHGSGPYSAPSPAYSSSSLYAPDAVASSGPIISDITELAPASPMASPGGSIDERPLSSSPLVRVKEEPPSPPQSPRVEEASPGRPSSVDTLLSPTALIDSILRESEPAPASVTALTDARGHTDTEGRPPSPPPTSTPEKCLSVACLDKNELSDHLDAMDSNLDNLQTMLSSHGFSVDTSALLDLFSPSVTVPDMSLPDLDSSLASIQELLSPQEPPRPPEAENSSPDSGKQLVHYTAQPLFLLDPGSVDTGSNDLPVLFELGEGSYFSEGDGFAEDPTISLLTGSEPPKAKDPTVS", "experiment": "Activation of HSF-1 in human HG23 cells transfected with human norovirus at 10 uM after 72 hrs by dual-luciferase reporter gene assay", "type": "cell-based", "outline": "as §3"}, "[13]": {"target": "T2, Heat shock factor protein 1 (Homo sapiens)", "experiment": "Activation of HSF-1 in human HG23 cells transfected with human norovirus after 72 hrs by dual-luciferase reporter gene assay", "type": "cell-based", "outline": "as §3"}}, "note": "Calls of active or inactive are those of the source. The calls are words filed in the database; no cut-off is given here."}
{"smiles": "C=Cc1c(OC)cc(/C=C/c2ccc(C(=O)N3CCN(Cc4ccc(C(F)(F)F)cc4)CC3)cc2)cc1OC", "values": [{"measurement": "Activity", "setting": "Norovirus [1]", "result": 4.2, "unit": "%"}, {"measurement": "viability at 72 h, 10 µM", "setting": "[2]", "result": 105, "unit": "%"}, {"measurement": "CC50 at 72 h", "setting": "[3]", "result": "> 100000", "unit": "nM"}, {"measurement": "EC50", "setting": "Norovirus [4]", "result": 2430, "unit": "nM"}, {"measurement": "selectivity ratio", "setting": "[5]", "result": "> 41.2"}, {"measurement": "EC50", "setting": "Norovirus [6]", "result": 800, "unit": "nM"}, {"measurement": "inhibition", "setting": "Norovirus GII.4", "result": "inactive"}, {"measurement": "remaining at 0.5 h, 1 µM", "setting": "[7]", "result": 89.1, "unit": "%"}, {"measurement": "remaining at 0.5 h, 1 µM", "setting": "[8]", "result": 94.3, "unit": "%"}, {"measurement": "remaining at 0.5 h, 1 µM", "setting": "[9]", "result": 70.5, "unit": "%"}, {"measurement": "remaining at 0.5 h, 1 µM", "setting": "[10]", "result": 99.2, "unit": "%"}, {"measurement": "Activity", "setting": "Murine norovirus 1", "result": "inactive"}, {"measurement": "Activity", "setting": "Feline calicivirus", "result": "Active"}, {"measurement": "Activity", "setting": "[11]", "result": "Active"}, {"measurement": "Activity", "setting": "[12]", "result": "Active"}, {"measurement": "Activity", "setting": "[13]", "result": "Dose-dependent effect"}]}
